ChEMBL document CHEMBL1127413, “Cephem sulfones as inactivators of human leukocyte elastase. 5. 7 alpha-Methoxy- and 7 alpha-chloro-1,1-dioxocephem 4-ketones” (J Med Chem, 1994)

What was measured:
[1] = biological target: T1, Neutrophil elastase (Homo sapiens, UniProt P08246); assay: Inhibition constant (steady state) against Human Leukocyte Elastase (HLE)
T1 sequence (P08246 whole entry): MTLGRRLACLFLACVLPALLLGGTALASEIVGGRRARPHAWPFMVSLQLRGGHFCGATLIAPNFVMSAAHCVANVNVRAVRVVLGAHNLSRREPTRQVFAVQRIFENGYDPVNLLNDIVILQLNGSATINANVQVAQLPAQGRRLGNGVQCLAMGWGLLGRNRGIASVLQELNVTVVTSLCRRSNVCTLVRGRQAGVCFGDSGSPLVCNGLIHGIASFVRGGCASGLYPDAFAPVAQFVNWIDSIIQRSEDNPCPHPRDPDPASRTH
How it was run: (§1)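 HLE from human sputum, active-site titrated with MeO-Suc-Ala-Ala-Pro-Val-CH2Cl; 1–3 nM active enzyme. […] Substrate and inhibitor concentrations varied to derive kon and Ki(ss).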

[2] = Chemical stability (T1/2 at pH 7.4); type: physicochemical; settings: buffer
[3] = biological target: T2, Neutrophil elastase (Homo sapiens) (UniProt P08246); assay: Tested for the rate constant against Human Leukocyte Elastase (HLE) inactivation; how it was run: as §1
T2 sequence (whole entry): T1 sequence (P08246 whole entry)

[4] = biological target: T2, Neutrophil elastase (Homo sapiens); assay: Tested for inhibition of Human Leukocyte Elastase (HLE) in living polymorphonuclear leukocytes; type: cell-based; parameters: scale not given: the % may be the effect or the level left
How it was run: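 Human PMNs from citrated venous blood, 5 × 10^6 cells/mL, exposed to inhibitor (10 μg per mL, in DMSO) for 15 min at 37 °C, then washed three times. Stimulated with cytochalasin B for 5 min, then fMLP for 15 min. Supernatant elastase assayed with N-acetyl-Ala-Ala-Pro-Ala-7-(4-methyl)coumarylamide, 6 h at 25 °C, fluorescence read; DMSO-only controls.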

Row | SMILES | Ki ss [1] | half-life [2] | k on [3] | Activity [4]
1 | CO[C@H]1C(=O)N2C(C(=O)c3ccccc3)=C(CSc3nnnn3C)[C@@H](Sc3nnnn3C)S(=O)(=O)C12 (some centres not stated) | 55 nM | 1400 h |  | 
2 | CC(=O)OCC1=C(C(=O)C(C)(C)C)N2C(=O)[C@H](Cl)C2S(=O)(=O)C1 (some centres not stated) | 4 nM | 3.9 h |  | 
3 | CO[C@H]1C(=O)N2C(C(=O)C(C)(C)C)=C(C)[C@@H](OC(=O)CCC(=O)c3ccccc3)S(=O)(=O)C12 (some centres not stated) | < 2 nM | 13 h |  | 
4 | CO[C@H]1C(=O)N2C(C(=O)C(C)(C)C)=C(C)CS(=O)(=O)C12 (some centres not stated) | 1300 nM | 106 h |  | 
5 | CO[C@H]1C(=O)N2C(C(=O)C(C)(C)C)=C(COC(C)=O)[C@@H](Sc3nnnn3C)S(=O)(=O)C12 (some centres not stated) | 6 nM | 10 h |  | 
6 | CC(=O)OCC1=C(C(=O)c2ccccc2)N2C(=O)[C@H](Cl)C2S(=O)(=O)C1 (some centres not stated) | 12 nM | 1.5 h |  | 
7 | CC1=C(C(=O)C(C)(C)C)N2C(=O)[C@H](Cl)C2S(=O)(=O)[C@@H]1Sc1nnnn1C (some centres not stated) | 300 nM | 3.2 h |  | 
8 | COC(=O)C1=C(COC(C)=O)CS(=O)(=O)C2[C@@H](Cl)C(=O)N12 (some centres not stated) | 12 nM | 0.9 h |  | 
9 | CO[C@H]1C(=O)N2C(C(=O)N3CCC[C@H]3C(=O)O)=C(COC(C)=O)CS(=O)(=O)C12 (some centres not stated) | 200 nM | 18 h | 1800 M⁻¹ s⁻¹ | 
10 | CC1=C(C(=O)c2ccccc2)N2C(=O)[C@H](Cl)C2S(=O)(=O)C1 (some centres not stated) | 130 nM | 2.3 h |  | 
11 | CC1=C(C(=O)C(C)(C)C)N2C(=O)[C@H](Cl)C2S(=O)(=O)C1 (some centres not stated) | 380 nM | 5.6 h |  | 
12 | CO[C@H]1C(=O)N2C(C(=O)C(C)(C)C)=C(C)[C@@H](OC(=O)C(C)(C)C)S(=O)(=O)C12 (some centres not stated) | < 2 nM | 54 h |  | 
13 | CC(=O)OCC1=C(C(=O)C(C)(C)C)N2C(=O)[C@H](Cl)C2S(=O)(=O)[C@@H]1Sc1nnnn1C (some centres not stated) | 140 nM | 1.8 h |  | 
14 | CO[C@H]1C(=O)N2C(C(=O)C(C)(C)C)=C(CSc3nc(=O)c(=O)[nH]n3C)CS(=O)(=O)C12 (some centres not stated) | 27 nM | 16 h |  | 
15 | CO[C@H]1C(=O)N2C(C(=O)OC(C)(C)C)=C(CSc3ccccn3)CS(=O)(=O)C12 (some centres not stated) | 100 nM | 5.1 h |  | 
16 | CO[C@H]1C(=O)N2C(C(=O)C(C)(C)C)=C(COC(C)=O)CS(=O)(=O)C12 (some centres not stated) | 11 nM | 14 h |  | 
17 | CO[C@H]1C(=O)N2C(C(=O)c3ccccc3)=C(CSc3nnnn3C)CS(=O)(=O)C12 (some centres not stated) | 110 nM | 17 h |  | 
18 | CO[C@H]1C(=O)N2C(C(=O)C(C)(C)C)=C(C)[C@@H](OC(C)=O)S(=O)(=O)C12 (some centres not stated) | 4 nM | 6.3 h |  | 
19 | CO[C@H]1C(=O)N2C(C(=O)C(C)(C)C)=C(C)[C@@H](S(=O)(=O)c3ccccc3)S(=O)(=O)C12 (some centres not stated) | 20 nM | 10 h |  | 
20 | CO[C@H]1C(=O)N2C(C(=O)c3ccccc3)=C(C)CS(=O)(=O)C12 (some centres not stated) | 2700 nM | 26 h |  | 
21 | CCC(=O)C1=C(COC(C)=O)CS(=O)(=O)C2[C@@H](Cl)C(=O)N12 (some centres not stated) | 11 nM | 1.1 h |  | 
22 | CO[C@H]1C(=O)N2C(C(=O)C(C)(C)C)=C(CSc3ccccn3)CS(=O)(=O)C12 (some centres not stated) | 12 nM | 28 h |  | 

Row | SMILES | Ki ss [1] | half-life [2] | k on [3] | Activity [4]
23 | Cn1nnnc1SCC1=C(C(=O)C(C)(C)C)N2C(=O)[C@H](Cl)C2S(=O)(=O)C1 (some centres not stated) | 7 nM | 3 h |  | 
24 | CO[C@H]1C(=O)N2C(C(=O)N3CCCC3)=C(CSc3nc(=O)c(=O)[nH]n3C)CS(=O)(=O)C12 (some centres not stated) | 75 nM | 25 h |  | 
25 | CO[C@H]1C(=O)N2C(C(=O)OC(C)(C)C)=C(CSc3nnnn3C)CS(=O)(=O)C12 (some centres not stated) | 13 nM | 3.8 h |  | 
26 | CC(=O)OCC1=C(C(=O)Cc2ccccc2)N2C(=O)[C@H](Cl)C2S(=O)(=O)C1 (some centres not stated) | 100 nM | 0.2 h |  | 
27 | CO[C@H]1C(=O)N2C(C(=O)C(C)(C)C)=C(C)[C@@H](OC(=O)c3ccccc3)S(=O)(=O)C12 (some centres not stated) | < 2 nM | 24 h |  | 
28 | CC(=O)CCC1=C(COC(C)=O)CS(=O)(=O)C2[C@@H](Cl)C(=O)N12 (some centres not stated) |  | 10 h |  | 
29 | CO[C@H]1C(=O)N2C(C(=O)C(C)(C)C)=C(CSc3nnnn3C)[C@@H](Sc3nnnn3C)S(=O)(=O)C12 (some centres not stated) | 93 nM | 31 h |  | 
30 | CO[C@H]1C(=O)N2C(C(=O)C(C)(C)C)=C(C)[C@@H](Sc3nnc(C)s3)S(=O)(=O)C12 (some centres not stated) | 12 nM | 27 h |  | 
31 | CO[C@H]1C(=O)N2C(C(=O)C(C)(C)C)=C(C)[C@@H](Sc3nc(=O)c(=O)[nH]n3C)S(=O)(=O)C12 (some centres not stated) | 26 nM | 21 h |  | 
32 | CO[C@H]1C(=O)N2C(C(=O)C(C)(C)C)=C(CSc3nnnn3C)[C@@H](OC(=O)c3ccccc3)S(=O)(=O)C12 (some centres not stated) | < 2 nM | 0.7 h |  | 
33 | CO[C@H]1C(=O)N2C(C(=O)C(C)(C)C)=C(C)[C@@H](OC(=O)c3ccc(CSc4nc(=O)c(=O)[nH]n4C)cc3)S(=O)(=O)C12 (some centres not stated) | 2 nM | 7.5 h |  | 
34 | CO[C@H]1C(=O)N2C(C(=O)c3ccccc3)=C(C)[C@@H](Sc3nnnn3C)S(=O)(=O)C12 (some centres not stated) | 1400 nM | 200 h |  | 
35 | CO[C@H]1C(=O)N2C(C(=O)SCC(NC(=O)OC(C)(C)C)C(=O)OC(c3ccccc3)c3ccccc3)=C(CSc3nnnn3C)CS(=O)(=O)[C@H]12 (some centres not stated) |  |  |  | 8%
36 | CO[C@H]1C(=O)N2C(C(=O)C(C)(C)C)=C(C)[C@@H](OC=O)S(=O)(=O)C12 (some centres not stated) | 600 nM | < 0.5 h |  | 
37 | CO[C@H]1C(=O)N2C(C(=O)C(C)(C)C)=C(C)[C@@H](Sc3nnnn3C)S(=O)(=O)C12 (some centres not stated) | 8 nM | 18 h |  | 
38 | CC1=C(C(=O)c2ccccc2)N2C(=O)[C@H](Cl)C2S(=O)(=O)[C@@H]1Sc1nnnn1C (some centres not stated) | 270 nM | 4.1 h |  | 
39 | COCC1=C(C(=O)C(C)(C)C)N2C(=O)[C@H](Cl)C2S(=O)(=O)C1 (some centres not stated) | 170 nM | 6.9 h |  | 
40 | CO[C@H]1C(=O)N2C(C(=O)C(C)(C)C)=C(CSc3nnnn3C)CS(=O)(=O)C12 (some centres not stated) | 34 nM | 24 h |  | 
41 | CO[C@H]1C(=O)N2C(C(=O)C(C)(C)C)=C(COC(=O)c3ccccc3)[C@@H](OC(=O)c3ccccc3)S(=O)(=O)C12 (some centres not stated) | < 2 nM | 1.2 h |  | 
42 | CO[C@H]1C(=O)N2C(C(=O)OC(C)(C)C)=C(C)[C@@H](Sc3ccccn3)S(=O)(=O)C12 (some centres not stated) | 180 nM | 4.1 h |  | 
43 | CO[C@H]1C(=O)N2C(C(=O)C(C)(C)C)=C(C)[C@@H](OC(=O)c3ccc4ccccc4c3)S(=O)(=O)C12 (some centres not stated) | < 2 nM | 33 h |  | 
44 | CO[C@H]1C(=O)N2C(C(=O)C(C)(C)C)=C(C)[C@@H](Sc3ccccn3)S(=O)(=O)C12 (some centres not stated) | 10 nM | 24 h |  | 
